# m5-HT2A agonist – agonists of mouse serotonin 5-HT2A receptor (HTR2A); P35363; CHO-K1 mHTR2A beta-arrestin complementation, luminescence; percent of 30 µM serotonin response; activation, % at 7.6 µM; hit rate 0.66% among 360,000;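 active means activation above a run cutoff, the mean activation of all tested compounds plus 3 SD, cut at about 14% in these data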;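 further: 0% = plate median of compound wells and 100% = 30 µM serotonin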
# Target sequence (P35363 whole entry, looked up): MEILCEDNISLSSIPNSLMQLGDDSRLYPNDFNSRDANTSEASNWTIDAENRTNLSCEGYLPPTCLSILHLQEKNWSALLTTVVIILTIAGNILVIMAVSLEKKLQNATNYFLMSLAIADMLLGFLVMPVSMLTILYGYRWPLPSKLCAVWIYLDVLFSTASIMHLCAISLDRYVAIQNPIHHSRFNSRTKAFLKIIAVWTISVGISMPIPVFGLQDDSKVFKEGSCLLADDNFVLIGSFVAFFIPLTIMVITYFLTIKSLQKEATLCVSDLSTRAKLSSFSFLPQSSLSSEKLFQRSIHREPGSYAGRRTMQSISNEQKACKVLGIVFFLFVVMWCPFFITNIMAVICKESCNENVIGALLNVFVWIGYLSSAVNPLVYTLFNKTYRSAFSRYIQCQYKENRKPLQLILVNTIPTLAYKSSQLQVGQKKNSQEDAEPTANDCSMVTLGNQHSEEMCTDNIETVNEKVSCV
# Lipid droplet – hepatic lipid droplet formation modulation. AML12 mouse hepatocytes, oleate lipid droplets, BODIPY imaging. inhibition, % at 6.5 µM. hit rate 0.4% among 240,000. AID 1656;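 active means lipid droplet intensity inhibited by at least 50%, with more than 500 cells counted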
#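 Material – AML12 mouse liver cells · Also added – oleate loading, 100 µM · Compound dosing – 6.5 µM single-point dosing · Times – overnight treatment with compound plus oleate · Measured by – fluorescence imaging, 20x objective, two fields per well · Read-out – percent inhibition of filter-corrected integrated lipid droplet intensity per well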
# PREPL inh – inhibits the human prolyl oligopeptidase-like enzyme | inhibition, % at 5.96 µM | hit rate 0.68% among 320,000 | recombinant PREPL, fluorescence polarization activity-based probe; in the data active means inhibition above about 43%;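 further: 0% = enzyme with DMSO and 100% = wells lacking enzyme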
# NTR1 ag – NTR1 (human) agonism | P30989 | NTR1-U2OS beta-arrestin-GFP spot imaging, agonist mode | activation, % at 20 µM | hit rate 0.17% among 330,000;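 active means activation at or above 40% of the spot to cytoplasm intensity ratio, with at least 20 cells analyzed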;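 further: 0% = DMSO without peptide and 100% = 100 nM NTR1 peptide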
# MC4R ag barr – human MC4R agonism via beta-arrestin; P32245; U2OS MC4R beta-arrestin complementation, luminescence; percent of melanotan II response, DMSO zero; activation, % at 8.9 µM; hit rate 0.98% among 360,000; AID 540308;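 active means activation above a per-plate cutoff, the mean activation of sample wells on that plate plus 3 SD, cut at about 8% in these data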
# MC4R antag cAMP – blocks human MC4R cAMP signaling; P32245; MC4R-expressing cells, MTII-stimulated cAMP, LANCE TR-FRET; inhibition, % at 6.5 µM; hit rate 0.48% among 360,000;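 active means inhibition above its plate's cutoff, the mean of tested wells on that plate plus 3 SD, cut at about 29% in these data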;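 further: 0% = Melanotan II alone and 100% = Melanotan II plus saturating MCL0020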
#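 Assay system: U2OS-MC4R stable cell line; Also added: Melanotan II; Technique: Eu-cAMP/anti-cAMP TR-FRET, emission 671 nm; Times: 30-min compound, 1-h challenge, 1-h detection, room temperature.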
# * marks the source's active call; other numbers are inactive results; x = no result shown. In the library only some 2.7% were active in any assay of this set; here they are far more common.
SMILES,m5-HT2A agonist,Lipid droplet,PREPL inh,NTR1 ag,MC4R ag barr,MC4R antag cAMP
CCn1nnnc1NCc1cccn1C,-2.3,1.8,2.8,-0.6,-0.3,-1.0
CCOC(=O)c1[nH]c2ccc(OC)cc2c1NC(=S)N1CCN(c2ccccc2)CC1,-0.7,-18.9,57.5*,2.2,0.7,8.6
CN(C)c1ccc(NC(=O)Nc2ccc3c(c2)c(=O)n(C)n3Cc2ccc(Cl)cc2)cc1,-0.3,x,x,x,2.1,6.6
O=C(CCl)N(c1ccccc1)C1CCCCC1,-0.9,-6.0,5.5,1.1,9.1*,2.9
c1ccc(-n2cnc3cc(NCc4ccccn4)ccc32)cc1,-1.6,6.2,55.0*,1.3,1.4,19.6
O=C(O)C1CCN(C(=O)CSc2nc3ccccc3c(=O)n2-c2ccc(Cl)cc2)CC1,3.5,22.3,3.3,-0.4,-1.7,14.8
COc1cc(C2C(C#N)=C(N)Oc3n[nH]c(C)c32)ccc1OC(=O)c1ccccc1 (configuration not stated),-3.5,x,60.7*,10.3,0.6,4.4
C[C@H](NC(=O)[C@H]1N2C(=O)c3ccccc3C2SC1(C)C)C(=O)N1CCC[C@H]1C(=O)O (some centres not stated),1.7,-1.9,7.4,14.0,-1.6,11.0
CCNc1ccc2noc3c2c1C(=O)c1ccccc1-3,-2.8,27.3,107.1*,-0.7,-4.9,-3.5
Cn1c(SCC(=O)Nc2ccccc2)nnc1-c1ccc(NC(=O)CCc2ccccc2)cc1,9.7,8.4,-13.9,7.1,9.3*,-0.5
CN(C)c1ccc(/C=C/c2ccc3ccccc3n2)cc1,1.8,18.8,60.2*,x,-0.9,4.9
Cc1nn(CCO)c2nc(-c3cccs3)cc(C(F)(F)F)c12,-2.9,8.1,-3.6,5.3,8.5*,-5.7
COC(=O)c1cc(OC)c(OC)cc1NC(=S)N1CCN(c2ccccc2)CC1,-1.4,5.0,47.4*,3.1,-3.1,3.0
O=c1[nH]c(Cc2cccs2)nc2scc(-c3ccc(Cl)cc3)c12,0.9,-7.8,55.1*,9.4,5.3,6.3
O=C(COC(=O)/C=C/c1cc(Br)ccc1F)Nc1ccc2[nH]c(=O)[nH]c2c1,-15.4,x,15.2,0.8,8.9*,1.9
CCOc1ccc(OCC)c(NC(=O)CSc2nc3cccnc3n2C)c1,0.7,0.1,-4.7,1.7,-0.7,0.9
COc1cc(/C=C2\SC(=S)N(CC(=O)O)C2=O)ccc1OS(=O)(=O)c1ccc(C)cc1,3.1,x,10.6,1.1,1.1,-1.0
COc1ccccc1C1NC(=O)NC(C)=C1C(=O)OC1CCCCC1 (configuration not stated),15.4*,-2.8,2.4,2.4,-1.2,1.7
COc1ccc2c(c1)c(CC(=O)Nc1cc(C)ccc1C)c(C)n2C(=O)c1ccc(Cl)cc1,-5.3,68.4*,-5.9,0.4,-1.6,3.4
CCOc1ccc(OCC)c(NC(=O)CN2CCN(CC(=O)NC(C)C)CC2)c1,1.9,-1.3,16.7,0.6,-0.9,2.2
CC(CSc1nnnn1-c1ccccc1)Cn1c(N2CCCC2)nc2c1c(=O)[nH]c(=O)n2C (configuration not stated),0.9,-55.2,45.7*,1.9,3.2,7.5
O=C(CSc1ccccc1)Nc1ccc(-c2nc3ccccc3[nH]2)cc1,-3.5,0.6,-7.0,0.5,10.6*,12.6
Cc1ccc(Cn2ccsc2=NC(=O)CCl)cc1,-4.0,2.2,-1.1,-0.3,15.1*,9.3
COc1ccc(NC(=O)CSc2n[nH]c(-c3ccccn3)n2)cc1,-5.2,-2.2,-7.2,0.4,0.3,-4.5
CCN1C(=O)/C(=C\c2ccc(F)cc2)N=C1SCC(=O)NCc1ccco1,4.5,-32.3,-10.2,0.5,8.6*,2.0
SMILES,m5-HT2A agonist,Lipid droplet,PREPL inh,NTR1 ag,MC4R ag barr,MC4R antag cAMP
COc1ccccc1C(=O)COC(=O)c1ccc(-n2cnnn2)cc1,-5.5,x,-2.5,0.2,-1.6,-1.0
Cc1cc(=O)[nH]c(SCC(=O)Nc2nnc(SCc3ccccc3)s2)n1,9.5,-3.9,-1.7,1.1,8.8*,2.8
CCn1c(N2CCC(Cc3ccccc3)CC2)nc2c1c(=O)[nH]c(=O)n2C,-5.1,x,57.1*,10.9,-0.2,-4.8
COc1ccccc1-c1sc2ccccc2c1-c1ccc(OCCN2CCCCC2)cc1,-2.7,x,x,6.7,5.1,5.7
O=C(c1ccco1)N1CCN(CC(O)COc2ccc3oc4ccccc4c3c2)CC1 (configuration not stated),14.5*,x,-20.3,1.5,1.4,9.6
COc1ccc(N2CCN(c3nc4c(c(=O)[nH]c(=O)n4C)n3Cc3cccc(C)c3)CC2)cc1,5.1,1.7,50.8*,0.3,-2.3,1.1
COc1ccc(CC(=O)n2nc(-c3ccccc3)nc2NCc2ccco2)cc1,-2.2,12.3,7.6,0.6,0.1,8.9
COc1cc(CC(NC(C)=O)C(=O)NC2CCN(c3c4c(nc5ncnn35)CCC4)CC2)cc(OC)c1 (configuration not stated),x,-3.7,5.1,2.7,x,x
COc1ccc(NC(=O)CCC(=O)N2CCC(c3ccccc3)=N2)cc1S(=O)(=O)N1CCCCC1,2.2,x,x,x,-0.5,3.9
COC(=O)c1ccc(NC(=O)c2nc(S(=O)(=O)Cc3cccc(C)c3)ncc2Cl)cc1,-0.4,-22.1,6.6,-1.6,-6.4,13.6
O=C(Nc1ccc(C2=NCCN2)cc1)c1ccc(C(=O)Nc2ccc(C3=NCCN3)cc2)c([N+](=O)[O-])c1,-1.2,6.6,45.1*,1.6,-1.7,-9.3
Nc1nonc1-n1nnc(C(=O)N/N=C/c2ccccc2)c1CSc1ccc(Cl)cc1,2.4,13.9,-6.7,4.7,9.1*,1.3
CCCCCc1ccc(OCCOCCn2c[n+](C)c3ccccc32)c(CCCCC)c1,0.9,-9.4,x,x,17.4*,-7.7
O=C(COC(=O)c1cccnc1Cl)NC(=O)c1ccc(OC(F)F)cc1,2.0,x,-2.6,-0.9,0.2,-2.1
Oc1c(Cl)cc(Cl)cc1/C=N/c1nc(-c2ccc(Cl)cc2)cs1,-3.7,12.9,14.7,-1.1,-1.6,34.4*
Cc1cc(NC(=O)CSc2nc(C(C)C)nc3sc4c(c23)CCCC4)no1,5.3,x,-1.2,0.5,8.5*,13.6
CC(C)(C)c1nc2ccc(NS(=O)(=O)c3ccc(F)c(F)c3F)cc2[nH]1,3.1,-0.8,-3.9,-1.5,-1.3,6.8
COc1ccccc1NC(=O)c1cc2cc(Br)ccc2oc1=N,6.2,0.9,x,5.7,8.3*,-6.3
COc1cc2c(cc1OC)CN(C1CCC(C(C)(C)C)CC1)CC2 (configuration not stated),-3.1,x,x,x,0.6,9.5
N#C/C(=C(/O)CCl)c1nc2ccccc2[nH]1,-4.3,14.2,50.0*,3.7,-2.1,15.8

# Screening results as filed in PubChem.
